Where two headings read alike, the source gives them in different places.

For data set [1] the following is noted: cited from earlier work.
A short description of data set [2]: Size-exclusion FPLC retention of nitrophorins, mutants and ligand complexes. The class given is physicochemical, Rhodnius prolixus. The following applies: under any conditions / at any pH. In a few lines:
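Analytical run on Superdex75 at 4 °C in 100 mM sodium acetate, NaCl added to 220 mM total ionic strength. Protein at 1 mM was run at pH 5.0, 5.25, 5.5 and 5.75. Separately, protein from 1 to 0.025 mM was run at pH 5.0. Elution position compared with molecular weight standards.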

The nature of data set [3]: Stopped-flow kinetics of release of NO from the nitrophorins. Format: binding, Rhodnius prolixus. Summed up:
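Stopped-flow measurement of NO release from NO-bound nitrophorins with native or M0-bearing N-termini. Dissociation Kd obtained at pH 5.0 and 7.5 in dilute solution, 5–10 μM protein in 100 mM sodium phosphate buffer.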

For the substance “(M0)NP2: recombinant NP2 retaining M0 (N-terminus MDCST...)”, the “NO Kd (NO dissociation)” value in data set [1] (column pH 7.5, measured at pH 8.0 rather than pH 7.5 (footnote a)) is given as 0.12 ± 0.01 ^a s^–1; in data set [1] (pH 5.0, ref 17) it was 0.05 ± 0.01 s^–1; in data set [1] (pH 5.0, ref 29), 0.049 ± 0.002 s^–1; in data set [1] (pH 7.5), 0.161 ± 0.005 s^–1. Further, the dimer formation entry in data set [2] is listed as “do not form dimers”.

With “NP2(D1A): D1A mutant of NP2, no M0 present”, the “NO Kd (NO dissociation)” value is given as 0.015 ± 0.005 s^–1 in data set [1] (pH 5.0, ref 29) and 0.089 ± 0.002 s^–1 in data set [1] (pH 7.5).

In the case of “NP2: nitrophorin 2 of Rhodnius prolixus; in b68 named without construct”, the results for the “factor by which having M0 present increased the Kd for the loss of NO” value in data set [3] (pH 5.0) and in data set [3] (pH 7.5) were 1.6 and 1.7, respectively.

The values are drawn from paper PMC4303305 (Biochemistry, 2014).
